These results are taken from article PMC3058531 (Biochemistry, 2010).

Data set [1] concerns the target T1, Southampton norovirus 3C protease (SV3CP) (Southampton virus, UniProt Q04544). Description: Chromogenic pNA peptide substrate cleavage, initial rates at 405 nm. The format is biochemical. To be noted: compared with Ac-EFQLQ-pNA or other trial substrates; pH 8.5. In short, it runs like this:
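Recombinant SV3CP expressed in E. coli BL21(DE3) pLysS, self-excised from flanking sequences, purified by two cation-exchange steps. N-acetylated peptide-pNA substrates in DMSO, diluted into 100 mM Tris pH 8.5 with 5 mM β-mercaptoethanol (final substrate 0.1−3.0 mM, enzyme 0.1 mg/mL). A405 of samples read every 1 min for 10 min; initial rates gave KM, kcat and kcat/KM.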

Data set [2] concerns the target T1, Southampton norovirus 3C protease (SV3CP). Description: Mass spectrometry of the SV3CP-MAPI complex. The format is binding. To be noted: single major protein peak at 20045 Da.
Data set [3] concerns Southampton norovirus 3C protease (SV3CP), Cys 139. The data set is described as follows: X-ray structure of the SV3CP-MAPI complex. It is filed as binding. To be noted: cocrystal at 1.7 Å resolution, PDB 2IPH; crystals at pH 8.5.
Data set [4] has as its target T1, Southampton norovirus 3C protease (SV3CP). It is filed as biochemical. To be noted: preincubation with millimolar concentrations of the inhibitor prior to addition of substrate; within the dead time of the experiment.
Data set [5] in a line: Solubility of the inhibitor in protein buffer. It is filed as physicochemical. To be noted: 10% DMSO had to be included in the buffer.

Entries after “also recorded” stand apart in the source; their conditions may differ. * marks the point of attachment. pNA = O=[N+]([O-])c1ccc(N*)cc1

T1 sequence (Q04544 1100-1280 limits assumed): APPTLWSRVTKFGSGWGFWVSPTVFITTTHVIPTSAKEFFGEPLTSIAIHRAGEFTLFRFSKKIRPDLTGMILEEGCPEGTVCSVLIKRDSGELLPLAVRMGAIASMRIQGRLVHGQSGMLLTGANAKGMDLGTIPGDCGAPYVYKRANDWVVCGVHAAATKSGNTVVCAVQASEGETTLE

Take Ac-EFQLQ-pNA: in data set [1], the “kcat/KM, kcat and KM comparison in words” value is reported as “had the highest kcat/KM ratio; also recorded: the best substrate in terms of specificity constant (kcat/KM ratio)”.
As for Ac-DEFQLQ-pNA, the “kcat/KM, kcat and KM comparison in words” value in data set [1] is “had a kcat which was higher than that of Ac-EFQLQ-pNA although its proportionately higher KM meant that it was a slightly inferior substrate in terms of specificity constant”.
Regarding acetyl-Glu-Phe-Gln-Leu-Gln-X [MAPI], the binding stoichiometry result in data set [2] is reported as “one molecule of SV3CP plus one molecule of the inhibitor”. For the same substance, the covalent binding mode entry in data set [3] is “the active site thiol of Cys 139 is bound covalently to the C-terminal Michael-acceptor extension of the inhibitor MAPI”. In addition, the “time to irreversible inactivation of the enzyme” value in data set [4] is recorded as below 30 s. Besides, the “solubility (in words)” value in data set [5] is reported as “essentially insoluble”.
